Sampled rows, rich in hits. Any-hit rate of the full collection: about 4.3%.
RBBP9 inhibitor: human RBBP9 inhibitors, primary screen, biochemical, fluorescence polarization, FP-Rh probe, HTS; inhibition, % at 7.94 µM; recombinant RBBP9; 220,000 compounds, 0.2% hits; AID 1515, 2009;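 active = inhibition above the campaign mean of all tested compounds plus 3 SD, cut at about 14% in these data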;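 also: plate controls were DMSO wells with RBBP9 for no effect and wells lacking RBBP9 protein for full effect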
Target sequence (O75884 whole entry, looked up): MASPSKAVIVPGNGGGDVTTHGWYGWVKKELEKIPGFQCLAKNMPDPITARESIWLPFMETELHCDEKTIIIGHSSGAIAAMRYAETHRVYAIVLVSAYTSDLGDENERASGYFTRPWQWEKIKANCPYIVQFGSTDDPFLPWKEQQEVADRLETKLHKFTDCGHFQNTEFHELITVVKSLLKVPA
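System: RBBP9 protein / Buffer or medium: Tris/NaCl buffer pH 8.0 with 0.1% Pluronic / Probe or stimulus: Serine-hydrolase probe FP-Rh, 375 nM pre-mixing / Dosing: 7.94 µM single dose, 0.794% DMSO / Times: enzyme-compound preincubation 30 min, then probe labeling 45 min, 25 °C / Technique: fluorescence polarization (mP), excitation 525 nm, emission 598 nm / Replication: singlicate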
Rin1-Abl PPI inh: inhibitors of Rin1-Abl protein binding, primary screen, biochemical, TR-FRET | Tyrosine-protein kinase ABL1 (Homo sapiens) + Ras and Rab interactor 1 (Homo sapiens), … | inhibition, % at 7.35 µM | 360,000 compounds, 0.4% hits | AID 588664, 2011; in the data active = inhibition above about 5%, passing the limit was not always enough
UBC13 polyUb: UBC13 polyubiquitin chain formation inhibitors, primary screen, biochemical, TR-FRET, uHTS. AID 485273, 2010. Ubiquitin-conjugating enzyme E2 N (Homo sapiens), P61088. 330,000 compounds, 0.47% hits. inhibition, % at 20 µM; in the data active = inhibition above about 45%, passing the limit was not always enough; inconclusive = no clear call, values can overlap the other calls
Target sequence (P61088 whole entry, looked up): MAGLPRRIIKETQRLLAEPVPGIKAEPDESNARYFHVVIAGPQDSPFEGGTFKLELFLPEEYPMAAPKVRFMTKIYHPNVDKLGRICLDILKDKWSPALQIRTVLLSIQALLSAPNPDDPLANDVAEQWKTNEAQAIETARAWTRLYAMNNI
PREPL inh: PREPL enzyme inhibitors, primary screen, biochemical, fluorescence polarization; recombinant PREPL, fluorescence polarization activity-based probe; inhibition, % at 5.96 µM; 320,000 compounds, 0.68% hits; AID 2751, 2010; in the data active = inhibition above about 43%;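 also: 0% = enzyme with DMSO and 100% = wells lacking enzyme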
SUMO HTRF inh: inhibitors of in vitro SUMOylation cascade, primary screen, biochemical, HTRF, uHTS; 290,000 compounds, 0.36% hits; inhibition, % at 35 µM; HTRF SUMOylation assay, SAE1/SAE2 + UBC9; in the data active = inhibition above about 50%, passing the limit was not always enough; inconclusive = no clear call, values can overlap the other calls
Target sequence (P63279 whole entry, looked up): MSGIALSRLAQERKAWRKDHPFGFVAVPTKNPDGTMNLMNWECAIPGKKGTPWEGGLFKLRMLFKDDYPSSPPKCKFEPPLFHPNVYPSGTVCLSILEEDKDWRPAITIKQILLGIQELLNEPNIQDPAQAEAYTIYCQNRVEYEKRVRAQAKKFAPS
ALR inh: inhibitors of human ALR sulfhydryl oxidase, primary screen, biochemical, H2O2 detection, HRP-luminol luminescence, single point. purified ALR, DTT oxidation. inhibition, % (concentration not given with the values). AID 485317, 2010. 290,000 compounds, 3.8% hits. FAD-linked sulfhydryl oxidase ALR (Homo sapiens), P55789;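 active = mean replicate inhibition above about 79%, with every replicate also reaching it, limit read from the data; inconclusive = only one of the two criteria met; inactive = mean below limit and not every replicate reaching it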
Target sequence (P55789 whole entry, looked up): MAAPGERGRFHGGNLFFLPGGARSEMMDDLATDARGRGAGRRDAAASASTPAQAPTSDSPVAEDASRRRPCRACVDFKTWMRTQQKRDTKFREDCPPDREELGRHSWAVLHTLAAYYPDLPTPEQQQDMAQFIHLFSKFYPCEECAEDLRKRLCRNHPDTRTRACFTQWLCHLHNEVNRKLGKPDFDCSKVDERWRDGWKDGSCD
* hit, by the source's call; ? = inconclusive; nt = no result given.

SMILES | RBBP9 inhibitor | Rin1-Abl PPI inh | UBC13 polyUb | PREPL inh | SUMO HTRF inh | ALR inh
COc1cccc(Cn2cnc3c(N)c(C)c(C)cc32)c1 | -8.9 | -1.4 | 4.6 | 17.9 | -17.7 | 33.2
CC(C)c1ccccc1NC(=S)NCCCn1ccnc1 | -1.8 | -1.3 | -6.8 | 4.2 | -1.3 | 87.0*
CC(=O)Nc1ccc(N2C(=O)CSC2c2ccccc2)cc1 (stereo unspecified) | nt | 2.3 | 3.4 | -14.8 | 8.4 | 98.7*
O=C(N[C@H]1C/C=C\C[C@@H](CC(=O)N(CCO)Cc2ccccc2)C(=O)NC[C@H](c2ccccc2)OC1=O)OCC1c2ccccc2-c2ccccc21 | nt | 1.2 | 4.7 | 14.5 | nt | -2.2
CC[C@@]12C(=O)N(c3cccc(F)c3)C(=O)N1[C@H](c1ccc(Cl)cc1)[C@@H]1C(=O)N(C3CCCCC3)C(=O)[C@@H]12 | nt | 2.8 | 14.4 | 3.2 | nt | -5.7
Cc1ccc2[nH]c(C)c(CCNC(=O)c3cc4cc([N+](=O)[O-])ccc4oc3=O)c2c1 | -11.6 | 0.1 | -19.2 | 18.8 | 27.2 | 9.9
CN(C)CCCn1c2c(c(SCC(=O)Nc3nccs3)nc1=O)CCC2 | nt | -1.2 | -2.5 | -3.2 | nt | 98.8*
O=C1/C(=C/c2ccco2)SC(=S)N1C1CCS(=O)(=O)C1 (stereo unspecified) | -6.2 | -3.2 | -13.8 | 5.0 | 60.6* | -4.8
COc1cc(/C=C2/NC(=O)N(Cc3ccccc3F)C2=O)cc(OC)c1O | -1.0 | 0.6 | -7.6 | -8.6 | -20.8 | 98.9*
O=c1cc(O)nc(SCc2ccccc2)[nH]1 | -9.6 | -4.0 | -2.4 | -4.4 | 9.2 | 98.3*
O=C(NC(=S)Nc1ccc(O)cc1)C1CCCC1 | nt | 1.1 | 7.4 | 4.1 | nt | nt
O=C(CSc1nc(Nc2ccccc2)nc(N2CCOCC2)n1)NC1CCCCC1 | nt | 3.3 | -5.4 | 4.8 | 1.5 | -3.4
O=C(NCc1ccccc1)c1cc[n+](Cc2ccccc2)cc1 | 2.9 | -2.9 | -17.8 | 0.9 | -1.6 | -20.8
CCC(C)NC(=O)CS(=O)(=O)Cc1nc(-c2cccc(OC)c2)oc1C (stereo unspecified) | -0.2 | -1.1 | 2.0 | -0.9 | -3.8 | 99.2*
Cc1ccc2nc(C)cc(N/N=C/c3cccc(O)c3)c2c1 | nt | -0.9 | 6.4 | 23.9 | 12.5 | 99.2*
COc1ccc(CNC(=O)CN(C(=O)c2snc(C(N)=O)c2N)c2ccccc2F)cc1 | nt | 0.8 | 22.6 | 5.7 | 2.7 | 17.3
Cn1c(N)c(C(=O)CCl)c(=O)n(Cc2ccccc2)c1=O | -4.3 | 0.4 | -0.1 | -1.5 | -9.7 | 99.1*
COc1ccc(/C=N/N2CCN(c3ccc(Cl)cc3)CC2)cc1 | nt | -2.0 | -3.0 | 0.9 | 14.4 | -7.4
O=C1C2C3C=CC(C3)C2C(=O)N1CNc1ccc(O)cc1 (stereo unspecified) | nt | nt | -15.4 | 19.0 | 80.5 | 99.1*
O=C(CCSc1ccccc1)NCCSCc1ccco1 | -2.8 | -3.0 | -8.2 | -5.5 | -12.6 | nt
C=CCNC(=O)c1onc(CSc2ccc(C(C)C)cc2)c1C(=O)O | -6.6 | 6.7 | -9.2 | 1.6 | 33.5 | 96.7*
COc1ccc(CN2CCC(C(=O)Nc3ccc(Oc4cccnc4)cc3)CC2)cc1 | nt | 8.2* | 5.4 | -4.2 | 2.2 | -1.0
O=C(COC(=O)CNS(=O)(=O)c1ccc(Br)cc1Cl)Nc1ccc(N2CCOCC2)cc1 | nt | -2.7 | -4.1 | 11.2 | nt | 98.8*
O=C(COc1coc(CN2CCc3ccccc32)cc1=O)Nc1ccccc1 | nt | 2.9 | -0.7 | 10.9 | nt | 6.3
CCOc1ccc(C(=O)CSCCC(=O)O)cc1 | 6.0 | -2.9 | 9.7 | -2.5 | -7.3 | 98.3*
SMILES | RBBP9 inhibitor | Rin1-Abl PPI inh | UBC13 polyUb | PREPL inh | SUMO HTRF inh | ALR inh
O=C(NCC1CCCO1)c1cccc(S(=O)(=O)Nc2ccc(SC(F)F)cc2)c1 (stereo unspecified) | nt | 0.0 | 3.1 | -6.3 | nt | 98.3*
CC(Sc1ccccc1)C(=O)N1CCN(S(=O)(=O)c2ccccc2F)CC1 (stereo unspecified) | nt | 2.1 | -0.5 | 32.1 | 0.2 | -1.5
CN(C)c1ccc(O)c2c1CC1CC3C(N(C)C)C(=O)C(C(N)=O)=C(O)[C@@]3(O)C(=O)C1=C2O (stereo partly specified) | nt | 8.9 | 21.8 | 6.0 | nt | nt
CC(=O)Nc1ccc(NC(=S)NC(=O)/C=C/c2ccco2)cc1 | nt | -0.1 | -1.2 | 4.3 | 4.3 | -0.4
O=C1C=C(N(CCO)Cc2ccccc2)c2ccccc2C1=O | -7.2 | -0.6 | nt | nt | 64.4* | nt
c1ccc(-c2nnc(-c3ccccn3)nc2NC2CCCCC2)cc1 | 0.9 | -12.4 | -2.8 | 86.1* | 3.0 | 0.5
Nc1ccc(N(CCO)CCO)cc1 | 1.8 | 5.3 | -42.5 | 16.4 | 59.9 | 97.2*
CC1=C(C(=O)OC(C)C)C(c2ccc(Cl)cc2)n2c(s/c(=C\c3ccc(OCC(=O)O)cc3)c2=O)=N1 (stereo unspecified) | nt | 1.9 | nt | nt | 33.1 | 3.0
O=[N+]([O-])c1cccc(S(=O)(=O)N/N=C/c2ccc(O)cc2)c1 | -9.6 | 1.0 | -19.9 | -8.6 | 15.2 | 93.1*
CCn1c(SCC(=O)Nc2ccc(OC)c(S(=O)(=O)N3CCCCC3)c2)nnc1C1CC1 | nt | -1.1 | -4.5 | nt | nt | nt
Cc1ccc2cc3c(=O)n(C)cc(C=O)c3nc2c1 | nt | -3.2 | nt | nt | nt | nt
COC(CN(C(=O)CCl)C(C(=O)NC1CCCCC1)c1ccccc1C)OC (stereo unspecified) | 1.3 | -3.4 | 7.3 | -2.4 | -9.5 | 77.1*
CC1(C)CC(=O)C2=C(C1)Nc1ccccc1NC2c1ccc([N+](=O)[O-])cc1 (stereo unspecified) | nt | 0.7 | -19.1 | 28.5 | nt | 97.9*
O=S(=O)(O)c1cccc2cccc(Nc3ccccc3)c12 | nt | -1.8 | -1.0 | -6.5 | nt | 98.7*
COc1ccccc1CCC(=O)Nc1cc(S(=O)(=O)N2CCOCC2)ccc1N1CCCC1 | nt | 0.2 | 2.6 | 8.0 | nt | -11.6
COc1ccc(Nc2nc(OC)nc(N3CCOCC3)n2)cc1 | -7.6 | -3.9 | 1.5 | 5.5 | 5.3 | -3.1
CCCCCCN1C=C/C(=C\C=C(C#N)C#N)c2ccccc21 | -1.5 | -1.0 | -35.7 | 12.3 | 8.8 | 2.4
Cc1ccc(S(=O)(=O)C2(C(=O)Nc3ccc(Br)cc3)CC2)cc1 | -7.9 | -0.9 | -8.7 | -20.1 | -0.2 | 1.2
CN(C)/C=N/c1sc2c(c1C#N)CCC2 | -5.9 | 0.5 | 10.6 | 9.4 | 32.8 | 87.2*
C=C(C)Cn1c(C)cc(C)c(S(=O)(=O)c2cccc(C)c2)c1=O | -3.1 | 0.7 | 1.9 | -4.1 | -9.2 | -1.7
O=C(COC(=O)COc1ccc(Nc2ccccc2)cc1)NCc1ccco1 | 11.3 | 2.1 | -14.1 | 29.1 | 12.1 | 99.7*
Cc1ccnc(Nc2nc(-c3ccc(O)cc3)cs2)c1 | nt | 3.7 | 4.0 | 0.4 | 0.0 | 37.9
O=C(Cc1cccs1)NNC(=S)NCc1ccc(Cl)cc1 | -5.4 | -3.5 | -0.2 | -12.3 | -42.6 | 9.0

High-throughput results as filed in PubChem.
